Measurements: paper PMC6062249 (Toxicology Research, 2016)
Read-outs that look alike come from different tables or passages of the source.

How the values were obtained:
[1] = molecular target: T1, human recombinant CYP1A1 (Homo sapiens, UniProt P04798); assay: EROD activity of microsomes containing human recombinant CYP1A1; type: biochemical
T1 sequence (P04798 1-512): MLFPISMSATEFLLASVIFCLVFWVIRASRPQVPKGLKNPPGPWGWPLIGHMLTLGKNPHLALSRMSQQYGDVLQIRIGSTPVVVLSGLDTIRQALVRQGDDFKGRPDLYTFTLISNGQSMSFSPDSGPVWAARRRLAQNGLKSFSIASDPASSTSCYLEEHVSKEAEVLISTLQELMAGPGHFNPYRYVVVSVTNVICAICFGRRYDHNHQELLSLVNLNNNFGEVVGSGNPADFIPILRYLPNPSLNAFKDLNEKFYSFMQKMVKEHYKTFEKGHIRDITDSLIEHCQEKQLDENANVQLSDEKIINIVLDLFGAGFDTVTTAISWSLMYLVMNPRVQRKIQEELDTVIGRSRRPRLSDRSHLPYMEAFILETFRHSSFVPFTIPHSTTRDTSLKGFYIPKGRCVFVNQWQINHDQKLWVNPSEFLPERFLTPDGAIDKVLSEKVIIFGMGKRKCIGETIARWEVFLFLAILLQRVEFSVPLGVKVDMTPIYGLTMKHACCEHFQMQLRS
Procedure, shortened: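 Microsomes containing recombinant human CYP1A1 (2.5 nM) with NADPH-P450 reductase were pre-incubated 5 min with test compound (0.00064–20 μM) or DMSO (final <0.5%). 7-Ethoxyresorufin (0.5 μM) and NADPH (0.4 mM) were then added. Resorufin formation was followed kinetically at 535/590 nm, every 2 s, in triplicate. DMSO control was set as 100% and the no-NADPH reaction as 0%; IC50 was fitted by nonlinear regression.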

[2] = tested on: CYP1B1 mRNA in HaCaT cells; assay: CYP1B1 gene expression by qRT-PCR in HaCaT cells, single exposure; type: cell-based, human; conditions: 6 h; for reduction of CYP1B1 mRNA levels compared to DMSO control: dose-dependent, 0.1-10 μM
Procedure, shortened: (§1)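 Confluent HaCaT cells (seeded 1 × 10^4/well, grown 3 d) were exposed in fresh DMEM to 0.1, 1.0 or 10 μM test compound or DMSO for 6 h. One-step SYBR Green RT-PCR used cell lysate directly with 200 nM primers. Cycling was 48 °C 30 min, 95 °C 10 min, then 40 × (95 °C 15 s, 60 °C 1 min), with melt curve. Expression is 2^–ΔΔCt normalized to B2M; three experiments in duplicate. Calls required p < 0.05 (two-way ANOVA, Bonferroni) and >2-fold versus DMSO; strong inducer was ≥20-fold.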

[3] = tested on: CYP1A1 mRNA in HaCaT cells; assay: CYP1A1 gene expression by qRT-PCR in HaCaT cells, single exposure; type: cell-based, human; conditions: 6 h; for reduction of CYP1A1 mRNA levels compared to DMSO control: dose-dependent, 0.1-10 μM
Procedure, shortened: as §1

[4] = tested on: TCDD induced CYP1 mRNA (CYP1A1 and 1B1) in HaCaT cells; assay: TCDD-induced CYP1 mRNA; type: cell-based, human; conditions: TCDD 5 nM + 0.1-10 μM oxy-PAH, 6 h
Procedure, shortened: (§2)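 Confluent HaCaT cells were exposed for 6 h to TCDD (5 nM) alone or with 0.1, 1.0 or 10 μM test compound. CYP1A1 and CYP1B1 mRNA were measured by one-step SYBR Green RT-PCR on cell lysate with 200 nM primers. Quantification used 2^–ΔΔCt with B2M as reference; three experiments in duplicate. Levels are % of TCDD-alone mRNA (100%). Strong inhibitor meant p < 0.05 at ≤1 μM; inhibitor meant p < 0.05 at 10 μM (two-way ANOVA, Bonferroni).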

[5] = tested on: CYP1-dependent EROD activity in HaCaT cells; assay: Cellular CYP1-dependent EROD activity in HaCaT cells, single exposure; type: cell-based, human; conditions: HaCaT cells, 0.1, 1.0 or 10 μM, 3-48 h
Procedure, shortened: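 Confluent HaCaT cells were exposed to 0.1, 1.0 or 10 μM test compound, B[a]P or DMSO for 3, 6, 24 and 48 h. Medium was removed and cells rinsed with PBS, then incubated 20 min at 37 °C with 2 μM 7-ethoxyresorufin in 50 mM sodium phosphate, pH 8.0. The reaction was stopped with cold fluorescamine (0.15 mg/mL in acetonitrile). Resorufin was read at 535/590 nm in triplicate and normalized to protein (fluorescamine, 390/485 nm).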

[6] = tested on: TCDD induced CYP1B1 mRNA in HaCaT cells; assay: TCDD-induced CYP1B1 mRNA in HaCaT cells, co-exposure with oxy-PAH; type: cell-based, human; conditions: TCDD 5 nM + 1 μM oxy-PAH, 6 h
Procedure, shortened: as §2

[7] = tested on: TCDD induced CYP1-dependent EROD activity in HaCaT cells; assay: TCDD-induced cellular EROD activity in HaCaT cells, co-exposure with oxy-PAH; type: cell-based, human; conditions: TCDD 5 nM + 0.1-10 μM oxy-PAH, 6, 12, 24 h
Procedure, shortened: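 Confluent HaCaT cells were co-exposed to TCDD (5 nM) alone or with 0.1, 1.0 or 10 μM test compound for 6, 12 and 24 h. After a PBS rinse, cells were incubated 20 min at 37 °C with 2 μM 7-ethoxyresorufin in 50 mM sodium phosphate, pH 8.0, and stopped with cold fluorescamine. Resorufin (535/590 nm) was read in triplicate and normalized to fluorescamine protein signal. Activity is % of TCDD alone.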

[8] = tested on: TCDD induced CYP1A1 mRNA in HaCaT cells; assay: TCDD-induced CYP1A1 mRNA in HaCaT cells, co-exposure with oxy-PAH; type: cell-based, human; conditions: TCDD 5 nM + 1 μM oxy-PAH, 6 h
Procedure, shortened: as §2

[9] = tested on: HaCaT cells; assay: Alamar Blue cell viability assay; type: cell-based, human; conditions: 10 μM, alone or with TCDD 5 nM, 24 h
Procedure, shortened: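 HaCaT keratinocytes were grown in DMEM with 10% FBS at 37 °C, 5% CO2, seeded at 1 × 10^4 cells/well and cultured 3 d to high confluency. Cells were exposed in fresh DMEM to test compound alone or with TCDD (5 nM), with 0.1–0.18% DMSO as solvent control. Afterwards, 10% AlamarBlue in DMEM was added for 1 h at 37 °C and fluorescence read at 560/590 nm. Viability is given as % of DMSO control, from three separate experiments.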

[10] = tested on: CYP1; conditions: read-out: reported IC50 values, CYP1 inhibition; cited from earlier work
[11] = IC50, inhibition of CYP1A1-mediated EROD activity, human recombinant CYP1A1 2.5 nM, 7-ethoxyresorufin 0.5 μM, NADPH 0.4 mM, 5 min pre-incubation

Structure (SMILES): O=C1C(=O)c2cccc3cccc1c23 [1,2-ACNQ, acenaphthylene-1,2-quinone]
- IC50 [1, 11]: > 10000 nM

Structure (SMILES): O=C1C=CC(=O)c2c1ccc1c2ccc2ccccc21 [1,4-CHRQ, chrysene-1,4-quinone]
- increase of CYP1B1 mRNA levels compared to DMSO control ([2]; 0.1-10 μM oxy-PAH): ≤ 40 fold
- increase of CYP1A1 mRNA levels compared to DMSO control ([3]; 0.1-10 μM oxy-PAH): up to 60 fold
- effect on TCDD-induced CYP1A1 and 1B1 expression levels (in words) [4]: no effect at all
- IC50 [1, 11]: 6200 nM
- induction of cellular EROD activity (in words) [5]: did not induce EROD activity

Structure (SMILES): O=C1CCc2ccccc21 [1-INO, 1-Indanone]
- IC50 [1, 11]: > 10000 nM

Structure (SMILES): O=C1C=Cc2cccc3cccc1c23 [1H-PHO, 1H-phenalen-1-one]
- IC50 [1, 11]: > 10000 nM

Structure (SMILES): Cc1cc2c(cc1C)C(=O)c1ccccc1C2=O [2,3-DMAQ, 2,3-dimethylanthracene-9,10-quinone]
- reduction of TCDD-induced CYP1B1 mRNA levels [6]: around 50%
- inhibition of TCDD-mediated EROD activity (in words) [7]: significant inhibition
- IC50 [1, 11]: 2100 nM
- induction of cellular EROD activity (in words) [5]: significantly increased levels of enzyme activity compared to the DMSO control but lower than B[a]P
- reduction of TCDD-induced CYP1A1 mRNA levels [8]: around 50%

Structure (SMILES): Cc1ccc2c(c1)C(=O)c1ccccc1C2=O [2-MAQ, 2-methylanthracene-9,10-quinone]
- induction of cellular EROD activity (in words) [5]: significantly increased levels of enzyme activity compared to the DMSO control but lower than B[a]P

Structure (SMILES): O=c1c2cccc3ccc4cccc1c4c32 [4H-CPO, 4H-Cyclopenta[def]phenanthrene-4-one]
- reduction of CYP1B1 mRNA levels compared to DMSO control [2]: up to 15 fold
- reduction of CYP1A1 mRNA levels compared to DMSO control [3]: up to 15 fold
- IC50 [1, 11]: 320 nM
- induction of cellular EROD activity (in words) [5]: significantly increased levels of enzyme activity compared to the DMSO control but lower than B[a]P

Structure (SMILES): O=C1c2ccccc2C(=O)c2cc3ccccc3cc21 [5,12-NQ, naphthacene-5,12-quinone]
- increase of CYP1B1 mRNA levels compared to DMSO control ([2]; 0.1-10 μM oxy-PAH): ≤ 40 fold
- increase of CYP1A1 mRNA levels compared to DMSO control ([3]; 0.1-10 μM oxy-PAH): up to 60 fold
- inhibition of TCDD-mediated EROD activity (in words) [7]: significant inhibition
- effect on TCDD-induced CYP1A1 and 1B1 expression levels (in words) [4]: no effect at all

Structure (SMILES): O=C1c2cccc3ccc4ccc5cccc1c5c4c23 [6H-BPO, 6H-benzo[cd]pyren-6-one]
- reduction of CYP1B1 mRNA levels compared to DMSO control [2]: up to 15 fold
- reduction of CYP1A1 mRNA levels compared to DMSO control [3]: up to 15 fold
- reduction of TCDD-induced CYP1B1 mRNA levels [6]: around 50%
- inhibition of TCDD-mediated EROD activity (in words) [7]: significant inhibition
- cytotoxicity (Alamar Blue viability, in words) [9]: not associated with increased cytotoxicity
- induction of cellular EROD activity (in words) [5]: significantly increased levels of enzyme activity compared to the DMSO control but lower than B[a]P
- reduction of TCDD-induced CYP1A1 mRNA levels [8]: around 50%

Structure (SMILES): O=C1c2ccccc2C(=O)c2c1ccc1ccccc21 [7,12-BAQ, benz[a]anthracene-7,12-quinone]
- increase of CYP1B1 mRNA levels compared to DMSO control ([2]; 0.1-10 μM oxy-PAH): ≤ 40 fold
- increase of CYP1A1 mRNA levels compared to DMSO control ([3]; 0.1-10 μM oxy-PAH): up to 60 fold
- inhibition of TCDD-mediated EROD activity (in words) [7]: most potent inhibitors
- effect on TCDD-induced CYP1A1 and 1B1 expression levels (in words) [4]: no effect at all
- IC50 [1, 11]: 37 nM

Structure (SMILES): O=C1c2ccccc2-c2cccc3cccc1c23 [7H-BAO, 7H-benz[de]anthracene-7-one]
- IC50 [1, 11]: 770 nM

Structure (SMILES): O=C1c2ccccc2C(=O)c2ccccc21 [9,10-AQ, anthracene-9,10-quinone]
- reduction of CYP1B1 mRNA levels compared to DMSO control [2]: up to 15 fold
- reduction of CYP1A1 mRNA levels compared to DMSO control [3]: up to 15 fold
- inhibition of TCDD-mediated EROD activity (in words) [7]: significant inhibition
- IC50 [1, 11]: > 10000 nM

Structure (SMILES): O=C1C(=O)c2ccccc2-c2ccccc21 [9,10-PQ, phenanthrene-9,10-quinone]
- cytotoxicity (Alamar Blue viability, in words) [9]: increased cytotoxicity

Structure (SMILES): O=C1c2ccccc2-c2ccccc21 [9-FLO, 9-fluorenone]
- IC50 [1, 11]: 3000 nM

Structure (SMILES): O=C1c2ccccc2-c2ccc3ccccc3c21 [BFLO, benzo[a]fluorenone]
- increase of CYP1B1 mRNA levels compared to DMSO control ([2]; 0.1-10 μM oxy-PAH): ≤ 40 fold
- increase of CYP1A1 mRNA levels compared to DMSO control ([3]; 0.1-10 μM oxy-PAH): up to 60 fold
- reduction of TCDD-induced CYP1B1 mRNA levels [6]: around 50%
- inhibition of TCDD-mediated EROD activity (in words) [7]: most potent inhibitors
- IC50 ([1]; read-out: IC50, inhibition of CYP1A1-mediated EROD activity, human recombinant CYP1A1 2.5 nM, 7-ethoxyresorufin 0.5 μM, NADPH 0.4 mM, 5 min pre-incubation): 61 nM
- reduction of TCDD-induced CYP1A1 mRNA levels [8]: around 50%

Structure (SMILES): Clc1cc2c(cc1Cl)Oc1cc(Cl)c(Cl)cc1O2 [TCDD, 2,3,7,8-Tetrachlorodibenzo-p-dioxin, reference compound]
- increase of CYP1B1 mRNA levels compared to DMSO control ([2]; TCDD alone 5 nM): 36 fold
- increase of CYP1A1 mRNA levels compared to DMSO control ([3]; TCDD alone 5 nM): 138 fold

Structure (SMILES): c1ccc2cc3c(ccc4ccccc43)cc2c1 [benz[a]anthracene]
- IC50 [10]: < 100 nM

Structure (SMILES): c1ccc2c(c1)ccc1nc3ccc4ccccc4c3cc12 [dibenz[a,j]acridine]
- IC50 [10]: < 100 nM

Structure (SMILES): c1cc2ccc3cccc4ccc(c1)c2c34 [pyrene]
- IC50 [10]: < 100 nM

Structure (SMILES): O=c1cc(-c2ccccc2)oc2c1ccc1ccccc12 [αNF, α-Naphthoflavone]
- IC50 [10]: < 100 nM
